MrgX1 antagonist – blocks BAM8-22 activation of human MrgX1 receptor; MRGX1-HEK293 calcium flux, Fluo-4, BAM8-22 antagonism; hits give low values; B-score at 10 µM; hit rate 1.3% among 310,000; AID 588676;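 active = calcium-response B-score plate-corrected more than 3 library SD below zero, starting fluorescence within 5 deviations, no agonist response on first addition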;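 note: peak minus trough fluorescence over baseline after final BAM8-22 challenge near maximal dose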
Target sequence (Q96LB2 whole entry, looked up): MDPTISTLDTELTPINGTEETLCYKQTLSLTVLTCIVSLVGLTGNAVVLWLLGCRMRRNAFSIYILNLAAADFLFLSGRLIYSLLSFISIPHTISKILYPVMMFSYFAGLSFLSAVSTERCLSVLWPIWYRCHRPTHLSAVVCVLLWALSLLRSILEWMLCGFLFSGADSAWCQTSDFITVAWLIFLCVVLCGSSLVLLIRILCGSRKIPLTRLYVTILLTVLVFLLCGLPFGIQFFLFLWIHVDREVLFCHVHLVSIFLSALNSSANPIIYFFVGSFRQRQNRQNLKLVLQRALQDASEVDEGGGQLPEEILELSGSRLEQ
RGS4 act – RGS4 potentiation or activation; hit rate 0.92% among 310,000; AID 463111; B-score at 10 µM; HEK293 M3R/inducible RGS4, carbachol calcium flux Fluo4; hits give low values;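 active = B-score of the integrated calcium signal more than 4 SD below the library mean, with starting fluorescence not abnormally high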;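 note: negative B-score means reduced calcium response which marks RGS4 activation or potentiation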
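Assay system: HEK293 FlpIn-TREx cells, stable M3R, doxycycline-inducible RGS4 / Probe or stimulus: carbachol, ECmax concentration / Times: overnight RGS4 induction, 30 min dye load 37 °C, 20 min compound RT / Signal: kinetic calcium fluorescence imaging with Fluo4-AM dye, 2 µM / Measure: Agonist-evoked peak-minus-minimum fluorescence over baseline, integrated ratio, B score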
MrgX1 agonist – activates human MrgX1 receptor signaling | B-score at 10 µM | Q96LB2 | hit rate 0.44% among 310,000 | MrgX1-HEK293 cells, Fluo-4 calcium fluorescence, agonist mode; hits give high values;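 active = calcium response B-score plate-corrected fluorescence ratio at least 3 library SD, with starting fluorescence B-score inside 5 SD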
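System: HEK293 cells stably expressing human MrgX1 receptor; Dosing: test compound in the initial addition of three; Schedule: overnight plating, then 30 min 37 °C plus 30 min room-temperature dye loading; Detection: kinetic calcium dye fluorescence, Fluo-4 NW; Controls: per-plate positive and negative controls for Z′ factor.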
MrgX1 PAM – human MrgX1 positive allosteric modulation, primary screen. Q96LB2. MrgX1-HEK293, Fluo-4 calcium flux, FDSS; hits give high values. B-score at 10 µM. hit rate 0.63% among 310,000;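 active = plate-corrected calcium response at least 3 library SD above typical, normal starting fluorescence, not activating the receptor alone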;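 note: compound read alongside a low EC10 to EC30 dose of BAM8-22 agonist; peak minus trough fluorescence over baseline measured at the second addition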
RGS4 inh – inhibitors of human RGS4; hit rate 0.45% among 310,000; P49798; B-score at 10 µM; HEK293 M3R/RGS4 inducible, Fluo-4 calcium flux; hits give high values; triggered by carbachol at its EC20;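 active = B-score, a plate-corrected calcium signal, over three deviations above library mean, with baseline fluorescence within five deviations of library mean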;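 note: RGS4 expression induced by doxycycline in cells with stable M3 receptor; B-score is computed from the integrated fluorescence ratio over baseline after carbachol; higher B-score means a larger calcium signal and so more RGS4 inhibition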
Target sequence (P49798 whole entry, looked up): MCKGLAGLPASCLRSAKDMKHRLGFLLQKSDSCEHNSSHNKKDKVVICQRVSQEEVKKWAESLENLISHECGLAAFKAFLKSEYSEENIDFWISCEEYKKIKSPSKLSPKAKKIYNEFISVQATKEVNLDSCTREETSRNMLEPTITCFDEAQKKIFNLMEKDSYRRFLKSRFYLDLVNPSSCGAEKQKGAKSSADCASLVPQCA
MrgX1 allo conf – confirmation of human MrgX1 receptor positive allosteric modulators | activation (ratio percentage), % at 10 µM | MrgX1-HEK293, Fluo-4 calcium fluorescence, FDSS | hit rate 13% among 1,200 | shares compounds with MrgX1 PAM;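 active = ratio at least 3 SD above the weak peptide control, stable starting fluorescence, no direct agonism earlier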;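 note: compound followed by low BAM8-22 agonist challenge near EC20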
MrgX1 ant reconf – human MrgX1 receptor antagonism, re-confirmation screen; shares compounds with MrgX1 antagonist; MrgX1-HEK293, BAM8-22 calcium flux, Fluo-4; hits give low values; remaining BAM8-22 calcium response % of control (hits give low values), % at 10 µM; hit rate 19% among 2,300; AID 602420;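 active = remaining agonist calcium response no higher than 100% minus 3 SD of agonist-only control wells, with starting fluorescence near control levels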;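 note: agonist BAM8-22 given at a near maximal EC90 to ECmax level; peak minus minimum fluorescence divided by baseline after agonist addition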
HEK293 Ca flux – MrgX1 antagonist counter-screen hit in parental HEK293 cells; shares compounds with MrgX1 antagonist; Fluo-4 calcium fluorescence, FDSS; fluorescence ratio F(max-min)/F0 at 10 µM; hit rate 2% among 4,000;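 active = duplicate-averaged calcium fluorescence ratio at least three times the standard deviation of buffer wells, a nonspecific response in parental cells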
HEK293 Ca counter – counter-screen for MrgX1 allosteric activators: effect in parental HEK293 cells; shares compounds with MrgX1 antagonist; parental HEK293 calcium flux, Fluo-4 fluorescence ratio; hits give high values; fluorescence ratio F(max-min)/F0 at 10 µM; hit rate 0.4% among 4,000;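 active = calcium fluorescence ratio, averaged over duplicates, at least 3 SD of the buffer-well ratio, meaning a nonspecific response in receptor-free cells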;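 note: untransfected parental HEK293 lacking MrgX1 used as counterscreen for MrgX1 allosteric activators; fluorescence change taken during the second addition on a kinetic imager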
HEK293 Ca cntr2 – activity in parental HEK293 cells lacking MrgX1 receptor; shares compounds with MrgX1 antagonist; Fluo-4 calcium fluorescence (FDSS); hits give high values; fluorescence ratio F(max-min)/F0 at 10 µM; hit rate 8.7% among 4,000;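 active = calcium fluorescence ratio at least three times the spread of buffer wells, meaning a non-specific response in parental cells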
A number is an active result; 0 = inactive; - = not tested or not shown. Rows were chosen to be rich in hits. Some 3.5% of all compounds tested hit in one or more screens of this group.

SMILES	MrgX1 antagonist	RGS4 act	MrgX1 agonist	MrgX1 PAM	RGS4 inh	MrgX1 allo conf	HEK293 Ca flux	HEK293 Ca counter	HEK293 Ca cntr2	others
O=C1OC(c2ccc(F)cc2)=C/C1=C\c1ccc(O)cc1	0	0	0	0	0	-	-	-	-
O=C(/C=C/c1ccccc1Cl)NC1CCS(=O)(=O)C1 (centres undefined)	0	0	0	0	0	-	-	-	-
Cc1ccc(NC(=O)Cn2nnc(-c3ccccc3NC(=O)c3cccs3)n2)cc1	0	0	0	0	0	-	-	-	-
CN1CCN(C(=S)C(=O)Nc2ccc(Br)cc2)CC1	0	0	0	11	0	0	0	0	0
COCc1ccc(C(=O)N2CCCC(C(=O)c3cccc(C(F)(F)F)c3)C2)o1 (centres undefined)	0	0	0	32	0	0	0	0	0
COc1ccccc1-n1c(-c2ccc(Cl)cc2)c[nH]c1=S	0	0	0	7.5	0	0	0	0	0
OC(CNC1CCCC1)COc1ccc(-c2ccccc2)cc1 (centres undefined)	0	0	0	0	0	-	-	-	-
COc1ccc(CN(C)C(=O)c2oc3ccccc3c2CSC)cc1F	0	0	0	8	0	0	0	0	0
CCCCOc1ccc(N=Cc2cccs2)cc1	0	0	0	0	0	-	-	-	-
COc1ccc(-c2[nH]ncc2-c2cnn(-c3ccccc3)c2)c(O)c1	0	0	0	9.4	0	0	0	0	0
NC(=O)COc1ccc2oc(-c3ccccc3)cc(=O)c2c1	-	0	-	-	0	-	-	-	-
CNc1nc(Sc2cccc(C(F)(F)F)c2)cc(C(F)(F)F)n1	0	0	0	10.3	0	0	0	0	0
Cc1ccc(N2CC(C(=O)Nc3ccc(C)c(S(=O)(=O)N(C)C)c3)CC2=O)cc1 (centres undefined)	0	0	0	10	0	0	0	0	0
CCc1ccc(N2CC(C(=O)Nc3ccc(F)cc3)CC2=O)cc1 (centres undefined)	0	0	0	0	0	-	-	-	-
CCCCC1(C)NC(=O)c2c(C)sc(C(=O)OCC)c2N1 (centres undefined)	0	0	0	8.33	0	0	0	0	0
CNC(=S)Nc1cc(OC)c(NC(=O)c2ccco2)cc1OC	0	0	0	0	0	-	-	-	-
N#CC1=C(N)Oc2c(ccc3ccccc23)C1c1ccsc1 (centres undefined)	0	0	0	13.8	0	0	0	0	0
COc1ccc(Sc2ccccc2CN(C)C)cc1OC	0	0	0	0	0	-	-	-	-
CN(C)CCCN(C(=O)c1ccco1)c1nc2ccc(Br)cc2s1	0	0	0	6.5	0	0	0	0	0
CC1=CC(C)C(/C=N/N=C(N)N)C(C)C1 (centres undefined)	0	0	0	24.2	0	0	0	0	0
CN1CCCC(OC(=O)c2ccccc2Br)C1 (centres undefined)	0	0	0	6.57	0	0	0	0	0
Nc1cc(Nc2ccc(Br)cc2)nc(N)n1	-8.6	0	0	7.5	0	0	0	0	0	MrgX1 ant reconf=0
O=C(c1ccc2c(c1)OCO2)[C@@H]1[C@@H]2C(=O)N(C3CCCCC3)C(=O)[C@@H]2C2c3ccccc3C=CN21 (some centres undefined)	-	0	-	-	0	-	-	-	-
O=C1NC2(CCCCC2)CO1	0	0	0	0	0	-	-	-	-
CCOC(=O)c1cnc(Nc2nc3ccccc3o2)nc1C	0	0	0	0	0	-	-	-	-
SMILES	MrgX1 antagonist	RGS4 act	MrgX1 agonist	MrgX1 PAM	RGS4 inh	MrgX1 allo conf	HEK293 Ca flux	HEK293 Ca counter	HEK293 Ca cntr2	others
CCC(C)(C)NC(=O)c1cc(S(=O)(=O)N2CCc3ccccc32)cn1C	0	0	0	0	0	-	-	-	-
Cn1c(C(=O)O)c(CC(=O)NCC2COc3ccccc3O2)c2ccccc21 (centres undefined)	0	0	0	0	0	-	-	-	-
COc1ccccc1NC(=O)N1c2ccc(F)cc2CCC1C (centres undefined)	0	0	0	10.1	0	0	0	0	0
Cc1c(NC(=O)COC(=O)Cc2ccc(Cl)cc2)c(=O)n(-c2ccccc2)n1C	0	0	0	0	0	-	-	-	-
Cc1ccccc1-n1c2nc(=O)n(C)c(=O)c-2cc2ccccc21	0	0	0	0	0	-	-	-	-
CC12CCC(C(=O)Nc3nc4ccc(Br)cc4s3)(OC1=O)C2(C)C (centres undefined)	0	0	0	16.5	0	6.5%	0	0	0
N#C/C(=C/c1ccc(CNC(=O)C(=O)Nc2cc(Cl)cc(Cl)c2)o1)C(=O)NCc1cccnc1	0	0	0	0	0	-	-	-	-
c1ccc(CN2CCC(N3CCN(Cc4ccc5c(c4)OCO5)CC3)CC2)cc1	0	0	0	0	0	-	-	-	-
CCCCN1CC[C@H]2C=CC[C@@H](C(=O)Nc3ccc(Cl)cc3Cl)[C@H]2C1=O	0	0	0	6.9	0	0	0	0	0
COc1cccc(CC(=O)Nc2ccccc2N2CCCC2)c1	0	0	0	9.4	0	0	0	0	0
CNCCCOc1ccc(C(C)(C)c2ccccc2)cc1	-	0	-	-	0	-	-	-	-
COC(=O)c1ccc(OCCCCN2CC(C)OC(C)C2)cc1 (centres undefined)	0	0	0	10	0	0	0	0	0
COc1ccc2[nH]cc(C(=O)CCl)c2c1	0	0	0	21	0	0	0	0	0
O=C(O)COc1ccccc1C(Nc1cccnc1)c1cc(Cl)c2cccnc2c1O (centres undefined)	-	0	-	-	0	-	-	-	-
O=C(Nc1ccc([N+](=O)[O-])cc1)C1CC1(c1ccccc1)c1ccccc1 (centres undefined)	0	0	0	0	0	-	-	-	-
CC(=O)Nc1ccc(-c2csc(NCc3ccco3)n2)cc1	0	0	0	0	0	-	-	-	-
CCSc1ccccc1C(=O)NCc1cccnc1	0	0	0	0	0	-	-	-	-
COc1cc(NC(=O)CN(C)CCOc2ccccc2)c(C)cc1[N+](=O)[O-]	0	0	0	0	0	-	-	-	-
Cc1cccc(N(CC(=O)NCCc2ccccc2)C(=O)c2csnn2)c1	0	0	0	0	0	-	-	-	-
C=CCSc1nc(O)c(C2OC(=O)c3c2ccc(OC)c3OC)c(=O)n1-c1ccccc1 (centres undefined)	0	0	0	31	0	0	0	0	0
COc1ccc(C2=CC(c3sccc3C)n3nnnc3N2)cc1 (centres undefined)	0	0	0	0	0	-	-	-	-
CC1(C)CC1C(=O)Nc1ccc([N+](=O)[O-])cc1Br (centres undefined)	0	0	0	0	0	-	-	-	-

Screening data: PubChem, Johns Hopkins Ion Channel Center
